These results are taken from ChEMBL document CHEMBL1147868, “Synthesis of novel triazole derivatives as inhibitors of cytochrome P450 14alpha-demethylase (CYP51)” (2007).

Values after ≈ are worked out from the molar mass of the structure shown. A value given as a limit tells only on which side of the number the result lay.

Common to all, as to format: functional
One test has as its system Candida tropicalis. The test is described as follows: Antifungal activity against Candida tropicalis after 7 days by micro-broth dilution method. The following applies: 168 h. Summed up:
(§1)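 Micro-broth dilution followed NCCLS methods, using an ATCC standard quality-control strain for C. parapsilosis and a clinical isolate for C. tropicalis. Compounds were dissolved in DMSO, serially diluted in growth medium and incubated at 35 C. MIC80 was the first well with about 80% growth reduction compared with the drug-free well.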

The next test concerns Candida parapsilosis. Put plainly: Antifungal activity against Candida parapsilosis ATCC 0306392 after 7 days by micro-broth dilution method. The note with it: Lodderomyces parapsilosis, ATCC 0306392, 168 h. Summed up: as §1
The subject of a further test is Aspergillus fumigatus. The test is described as follows: Antifungal activity against Aspergillus fumigatus after 7 days by micro-broth dilution method. The note with it: 168 h. The method, boiled down:
(§2)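 Clinical isolates supplied by a hospital were tested by NCCLS broth microdilution. Compounds were dissolved in DMSO, serially diluted in growth medium, inoculated and incubated at 35 C. Growth was read at 7 days for filamentous fungi. MIC80 was taken as the first well with about 80% less growth than the drug-free well.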
For orientation: In broth dilution the organism is exposed to a series of concentrations in liquid medium.

The next test relates to Cryptococcus neoformans. Put plainly: Antifungal activity against Cryptococcus neoformans ATCC BLS108 after 72 hrs by micro-broth dilution method. The method, boiled down:
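This ATCC standard quality-control strain was tested in every assay by NCCLS microdilution. Test agents were dissolved in DMSO and serially diluted in growth medium. Cultures were incubated at 35 C and read at 72 h. MIC80 was the first well with approximately 80% reduced growth relative to the drug-free well.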

For another test, the system named is Fonsecaea compacta. Put plainly: Antifungal activity against Fonsecaea compacta after 7 days by micro-broth dilution method. The note with it: 168 h. The method, boiled down: as §2
The test system of another test is Microsporum. The test is described as follows: Antifungal activity against Microsporum gypseum after 7 days by micro-broth dilution method. The following applies: 168 h. The method, boiled down:
as §2

Another test deals with Candida albicans. Put plainly: Antifungal activity against Candida albicans ATCC Y0109 after 24 hrs by micro-broth dilution method. The method, boiled down:
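An ATCC standard quality-control strain was included in each run of an NCCLS micro-broth dilution assay. Compounds were dissolved in DMSO, serially diluted in growth medium and incubated at 35 C. Reading was at 24 h, and MIC80 was the first well showing roughly 80% growth reduction versus the drug-free control.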

For the next test, the system named is Trichophyton rubrum. The test is described as follows: Antifungal activity against Trichophyton rubrum after 7 days by microbroth dilution method. The following applies: 168 h. The method, boiled down: as §2

For `COc1cccc(C(=O)Nc2ccc(N3CCN(CC(O)(Cn4cncn4)c4ccc(F)cc4F)CC3)c(F)c2)c1` (stereo not drawn), the MIC80 with Candida tropicalis was 0.0152 µg/mL (≈ 0.0268 µM); in the test on Candida parapsilosis it was 0.0152 µg/mL (≈ 0.0268 µM); against Aspergillus fumigatus, 1 µg/mL (≈ 1.76 µM); against Cryptococcus neoformans, 0.0152 µg/mL (≈ 0.0268 µM); in the test with Fonsecaea compacta it was 0.25 µg/mL (≈ 0.441 µM); in the test with Microsporum, 0.25 µg/mL (≈ 0.441 µM). The MIC80 is 0.0625 µg/mL (≈ 0.11 µM) with Candida albicans and 0.0152 µg/mL (≈ 0.0268 µM) against Trichophyton rubrum.

For the compound `COc1cc(C(=O)Nc2ccc(N3CCN(CC(O)(Cn4cncn4)c4ccc(F)cc4F)CC3)c(F)c2)cc(OC)c1OC` (stereo not drawn), the MIC80 in the test with Candida tropicalis was determined as 0.0625 µg/mL (≈ 0.0997 µM); in the test with Candida parapsilosis, 0.0625 µg/mL (≈ 0.0997 µM); against Aspergillus fumigatus, 4 µg/mL (≈ 6.38 µM); in the test with Cryptococcus neoformans, 1 µg/mL (≈ 1.6 µM); against Fonsecaea compacta, 4 µg/mL (≈ 6.38 µM); against Microsporum it was 1 µg/mL (≈ 1.6 µM). In addition, the MIC80 in the test on Candida albicans was 0.25 µg/mL (≈ 0.399 µM); with Trichophyton rubrum, > 64 µg/mL.

In the case of `COc1ccccc1C(=O)Nc1ccc(N2CCN(CC(O)(Cn3cncn3)c3ccc(F)cc3F)CC2)c(F)c1` (stereo not drawn), the MIC80 in the test with Candida tropicalis was determined as 0.0152 µg/mL (≈ 0.0268 µM); against Candida parapsilosis, 0.25 µg/mL (≈ 0.441 µM); against Aspergillus fumigatus, 1 µg/mL (≈ 1.76 µM); with Cryptococcus neoformans, 0.0625 µg/mL (≈ 0.11 µM); with Fonsecaea compacta it was 0.25 µg/mL (≈ 0.441 µM); against Microsporum, 0.0625 µg/mL (≈ 0.11 µM). Moreover, the MIC80 in the test on Candida albicans and in the test with Trichophyton rubrum was 0.0625 µg/mL (≈ 0.11 µM) throughout.

With `Cc1ccc(C(=O)Nc2ccc(N3CCN(CC(O)(Cn4cncn4)c4ccc(F)cc4F)CC3)c(F)c2)cc1C` (stereo not drawn), the MIC80 against Candida tropicalis was 0.0625 µg/mL (≈ 0.111 µM); against Candida parapsilosis it was 0.0152 µg/mL (≈ 0.0269 µM); in the test on Aspergillus fumigatus, 1 µg/mL (≈ 1.77 µM); in the test on Cryptococcus neoformans, 0.25 µg/mL (≈ 0.443 µM); in the test on Fonsecaea compacta, 0.25 µg/mL (≈ 0.443 µM); with Microsporum it was 0.0152 µg/mL (≈ 0.0269 µM). For the same compound, the MIC80 in the test with Candida albicans is 0.25 µg/mL (≈ 0.443 µM); with Trichophyton rubrum it was 0.0625 µg/mL (≈ 0.111 µM).

As for `O=C(Nc1ccc(N2CCN(CC(O)(Cn3cncn3)c3ccc(F)cc3F)CC2)c(F)c1)c1cccc(C(F)(F)F)c1` (stereo not drawn), the MIC80 worked out at 0.25 µg/mL (≈ 0.414 µM) against Candida tropicalis; 0.0152 µg/mL (≈ 0.0251 µM) against Candida parapsilosis; 4 µg/mL (≈ 6.62 µM) in the test on Aspergillus fumigatus; 0.25 µg/mL (≈ 0.414 µM) with Cryptococcus neoformans; 0.25 µg/mL (≈ 0.414 µM) in the test on Fonsecaea compacta; 0.0625 µg/mL (≈ 0.103 µM) in the test on Microsporum. Besides, the results for the MIC80 against Candida albicans and with Trichophyton rubrum were 0.25 µg/mL (≈ 0.414 µM) and 0.0625 µg/mL (≈ 0.103 µM), respectively.

As to `CC(C)(C)c1ccc(C(=O)Nc2ccc(N3CCN(CC(O)(Cn4cncn4)c4ccc(F)cc4F)CC3)c(F)c2)cc1` (stereo not drawn), the MIC80 in the test with Candida tropicalis is 0.25 µg/mL (≈ 0.422 µM); against Candida parapsilosis, 0.0625 µg/mL (≈ 0.105 µM); in the test on Aspergillus fumigatus, 4 µg/mL (≈ 6.75 µM); in the test with Cryptococcus neoformans it was 0.25 µg/mL (≈ 0.422 µM); in the test with Fonsecaea compacta it was 0.25 µg/mL (≈ 0.422 µM); in the test with Microsporum, 0.25 µg/mL (≈ 0.422 µM). For the same compound, the MIC80 in the test on Candida albicans amounted to 1 µg/mL (≈ 1.69 µM); against Trichophyton rubrum, 4 µg/mL (≈ 6.75 µM).

As to `CCCCCc1ccc(C(=O)Nc2ccc(N3CCN(CC(O)(Cn4cncn4)c4ccc(F)cc4F)CC3)c(F)c2)cc1` (stereo not drawn), the MIC80 against Candida tropicalis is 4 µg/mL (≈ 6.59 µM); in the test with Candida parapsilosis it was 0.25 µg/mL (≈ 0.412 µM); with Aspergillus fumigatus, 4 µg/mL (≈ 6.59 µM); in the test with Cryptococcus neoformans it was 0.25 µg/mL (≈ 0.412 µM); against Fonsecaea compacta, 1 µg/mL (≈ 1.65 µM); against Microsporum, 1 µg/mL (≈ 1.65 µM). The MIC80 against Candida albicans worked out at 0.25 µg/mL (≈ 0.412 µM); with Trichophyton rubrum, 1 µg/mL (≈ 1.65 µM).

Turning to `O=C(Nc1ccc(N2CCN(CC(O)(Cn3cncn3)c3ccc(F)cc3F)CC2)c(F)c1)c1ccc(OC(F)(F)F)cc1` (stereo not drawn), the MIC80 against Candida tropicalis was 0.0625 µg/mL (≈ 0.101 µM); against Candida parapsilosis, 0.0625 µg/mL (≈ 0.101 µM); against Aspergillus fumigatus, 1 µg/mL (≈ 1.61 µM); in the test on Cryptococcus neoformans, 0.25 µg/mL (≈ 0.403 µM); in the test on Fonsecaea compacta, 0.0625 µg/mL (≈ 0.101 µM); in the test on Microsporum it was 0.0625 µg/mL (≈ 0.101 µM). Also, the MIC80 was found to be 0.0152 µg/mL (≈ 0.0245 µM) in the test on Candida albicans and 0.0625 µg/mL (≈ 0.101 µM) in the test on Trichophyton rubrum.

Consider `O=C(Nc1ccc(N2CCN(CC(O)(Cn3cncn3)c3ccc(F)cc3F)CC2)c(F)c1)c1ccccc1[N+](=O)[O-]` (stereo not drawn), for which the MIC80 with Candida tropicalis was 0.0625 µg/mL (≈ 0.107 µM); against Candida parapsilosis, 0.0625 µg/mL (≈ 0.107 µM); in the test on Aspergillus fumigatus, 1 µg/mL (≈ 1.72 µM); against Cryptococcus neoformans, 1 µg/mL (≈ 1.72 µM); in the test with Fonsecaea compacta, 1 µg/mL (≈ 1.72 µM); in the test on Microsporum, 0.0625 µg/mL (≈ 0.107 µM). Also, the MIC80 against Candida albicans and in the test with Trichophyton rubrum was 0.0152 µg/mL (≈ 0.0261 µM) in each case.

In the case of `O=C(Nc1ccc(N2CCN(CC(O)(Cn3cncn3)c3ccc(F)cc3F)CC2)c(F)c1)c1ccc([N+](=O)[O-])cc1` (stereo not drawn), the MIC80 is 4 µg/mL (≈ 6.88 µM) in the test with Candida tropicalis; 1 µg/mL (≈ 1.72 µM) in the test with Candida parapsilosis; 4 µg/mL (≈ 6.88 µM) with Aspergillus fumigatus; 0.25 µg/mL (≈ 0.43 µM) against Cryptococcus neoformans; 0.0625 µg/mL (≈ 0.107 µM) against Fonsecaea compacta; 0.0625 µg/mL (≈ 0.107 µM) in the test with Microsporum. The MIC80 with Candida albicans and against Trichophyton rubrum was 0.25 µg/mL (≈ 0.43 µM) throughout.

As to `CCc1ccc(C(=O)Nc2ccc(N3CCN(CC(O)(Cn4cncn4)c4ccc(F)cc4F)CC3)c(F)c2)cc1` (stereo not drawn), the MIC80 is 0.0625 µg/mL (≈ 0.111 µM) against Candida tropicalis; 4 µg/mL (≈ 7.08 µM) with Candida parapsilosis; 1 µg/mL (≈ 1.77 µM) in the test on Aspergillus fumigatus; 0.0625 µg/mL (≈ 0.111 µM) in the test on Cryptococcus neoformans; 0.0625 µg/mL (≈ 0.111 µM) in the test on Fonsecaea compacta; 0.25 µg/mL (≈ 0.443 µM) with Microsporum. Moreover, the MIC80 against Candida albicans amounted to 0.25 µg/mL (≈ 0.443 µM); against Trichophyton rubrum, 0.0625 µg/mL (≈ 0.111 µM).

The term MIC80 denotes an inhibitory concentration at the 80% level, which refers to growth in some studies and to a panel of isolates in others. Low values mean higher susceptibility, high ones lower susceptibility.
